Results on 54 sequences are retold here after the array DNA melting data of Ke et al. (doi:10.1101/2024.01.08.574731).

Series [1] in a line: melting temperature; fluorescence melt of hairpins on a sequencing array, two-state fit, raised by 9.35 °C to match UV melts. The conditions noted are these: sodium 0.088 M. The essentials:
(§1)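 Melting temperature and folding enthalpy were derived from bootstrapped two-state fits. The fitted temperatures were raised by 9.35 °C to agree with UV melts, and four replicates were combined by inverse variance. The underlying data were Cy3 fluorescence images of library hairpins, with annealed Cy3 and quencher oligos, on a sequenced MiSeq flow cell in 50 mM Na-HEPES pH 8.0, 25 mM NaCl, taken in 2.5 °C steps up to 60 °C, normalised to pre-quench Cy3 and to control constructs.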

Series [2] is described as follows: folding enthalpy; higher = less favourable; fluorescence melt of hairpins on a sequencing array, two-state fit. To be noted: sodium 0.088 M. The essentials:
as §1

Turning to GCTACCCCGAAAGGGAGC (((..(((....)))))), the Tm in series [1] was determined as 46.9 °C. For the same sequence, the folding enthalpy in series [2] is -22.8 kcal/mol.
Taken in the same sequence, the figures for GCTACCCGAAAGGGAGC (((.(((....)))))) were 55.5 °C and -23.1 kcal/mol.
The like results for GCTACCGAAAGGTACAGC ((((((....)))..))) were, in that order, 42.5 °C and -13.6 kcal/mol.
With GCTACCGAAAGGTATAGC ((((((....)))..))), the Tm in series [1] amounted to 44.4 °C. Also, in series [2], the folding enthalpy was -18.2 kcal/mol.
Taken in the same sequence, the figures for GCTACCGAAAGGTCGAGC ((((((....)))..))) were 37 °C and -16.3 kcal/mol.
The like results for GCTACCGAAAGGTTAAGC ((((((....)))..))) were, in that order, 39.4 °C and -19.6 kcal/mol.
Taken in the same sequence, the figures for GCTACCGAAAGGTTCAGC ((((((....)))..))) were 35.5 °C and -16.3 kcal/mol.
With GCTACCGAAAGGTTTAGC ((((((....)))..))), in series [1], the Tm was 38.5 °C. For the same sequence, the folding enthalpy in series [2] was -17.6 kcal/mol.
For the sequence GCTACCGGAAACGGCAGC (((.(((....))).))), the Tm in series [1] is 51.8 °C. In addition, in series [2], the folding enthalpy was -38.7 kcal/mol.
Regarding GCTACGCGAAAGCATAGC ((((.((....)).)))), the Tm in series [1] is 53.9 °C. Also, the folding enthalpy in series [2] was -28 kcal/mol.
Taken in the same sequence, the figures for GCTACGCGAAAGCATCGC ((.(.((....)).).)) were 30.7 °C and -9.49 kcal/mol.
GCTACGCGAAAGCGCCGC ((..(((....)))..)): in series [1], the Tm was determined as 36.8 °C. For the same sequence, the folding enthalpy in series [2] is -10.9 kcal/mol.
Turning to GCTACGCGAAAGCGGCGC ((..(((....)))..)), the Tm in series [1] was found to be 60.5 °C. Also, the folding enthalpy in series [2] was -19.6 kcal/mol.
Taken in the same sequence, the figures for GCTACGCGAAAGCGGTGC ((..(((....)))..)) were 56 °C and -16 kcal/mol.
The like results for GCTACGCGAAAGCTTAGC ((((.((....)).)))) were, in that order, 55.4 °C and -20.8 kcal/mol.
Consider GCTACGCGAAAGCTTCGC ((.(.((....)).).)), for which, in series [1], the Tm is 37.6 °C. For the same sequence, in series [2], the folding enthalpy was -10.3 kcal/mol.
Taken in the same sequence, the figures for GCTACGGGAAACCATAGC ((((.((....)).)))) were 39.4 °C and -31 kcal/mol.
The like results for GCTACGGGAAACCGCAGC (((.(((....))).))) were, in that order, 49.7 °C and -41.7 kcal/mol.
As to GCTACGGGAAACCGTAAC (.(((((....))))).), the Tm in series [1] came out at 36.1 °C. The folding enthalpy in series [2] was -13.7 kcal/mol.
Regarding GCTACTCGAAAGAGAGC (((.(((....)))))), in series [1], the Tm amounted to 44.8 °C. Also, the folding enthalpy in series [2] is -25.4 kcal/mol.
Taken in the same sequence, the figures for GCTAGAACGAAAGTTAGC (((..(((....)))))) were 38.3 °C and -26.6 kcal/mol.
Regarding GCTAGAGGAAACTCTAGC (((((((....))))))), the Tm in series [1] turned out to be 58.5 °C. Further, the folding enthalpy in series [2] was -44 kcal/mol.
The like results for GCTAGATCGAAAGATAGC (((..(((....)))))) were, in that order, 36.4 °C and -19.4 kcal/mol.
Consider GCTAGCCGAAAGGCCAGC (((.(((....))).))), for which the Tm in series [1] was determined as 54.3 °C. Besides, the folding enthalpy in series [2] is -20.8 kcal/mol.
With GCTAGCGAAAGCTATAGC ((((((....)))..))), the Tm in series [1] turned out to be 46.5 °C. Also, the folding enthalpy in series [2] was -18.5 kcal/mol.
Taken in the same sequence, the figures for GCTAGCGAAAGCTCCAGC ((((((....)))..))) were 33.1 °C and -10.8 kcal/mol.
The like results for GCTAGCGAAAGCTGAAGC ((((((....)))..))) were, in that order, 43.1 °C and -15 kcal/mol.
Taken in the same sequence, the figures for GCTAGCGAAAGCTGAGC ((((((....))).))) were 49.9 °C and -28.5 kcal/mol.
Regarding GCTAGCGAAAGCTGGAGC ((((((....)))..))), in series [1], the Tm came to 43.2 °C. Moreover, the folding enthalpy in series [2] is -14.1 kcal/mol.
Taken in the same sequence, the figures for GCTAGCGAAAGCTTAAGC ((((((....)))..))) were 43.2 °C and -16.9 kcal/mol.
On to GCTAGCGGAAACGTTAGC ((((.((....)).)))), for which, in series [1], the Tm came out at 51.3 °C. Also, the folding enthalpy in series [2] is -34.1 kcal/mol.
As for GCTAGGCCGAAAGGCAGC (((..(((....)))))), the Tm in series [1] was 47.8 °C. In series [2], the folding enthalpy is -15.1 kcal/mol.
Taken in the same sequence, the figures for GCTAGGCGAAAGCCTGGC ((.((((....)))).)) were 68.2 °C and -21.1 kcal/mol.
The like results for GCTAGGCGAAAGCGTTGC ((.(.((....)).).)) were, in that order, 42 °C and -21.9 kcal/mol.
The like results for GCTAGGCGAAAGCTAAGC (((..((....))..))) were, in that order, 48.7 °C and -18.6 kcal/mol.
Turning to GCTAGGGGAAACCCTAGC (((((((....))))))), the Tm in series [1] was found to be 65.9 °C. Besides, the folding enthalpy in series [2] was -44.2 kcal/mol.
In the case of GCTAGTACGAAAGTAAGC (((..(((....)))))), in series [1], the Tm worked out at 28.2 °C. In addition, in series [2], the folding enthalpy is -14.7 kcal/mol.
Taken in the same sequence, the figures for GCTATCGAAAGATACAGC ((((((....)))..))) were 32.6 °C and -20.8 kcal/mol.
The like results for GCTATCGAAAGATAGC ((((((....)))))) were, in that order, 66.4 °C and -39 kcal/mol.
Taken in the same sequence, the figures for GCTATCGAAAGATGAAGC ((((((....)))..))) were 32.8 °C and -16.2 kcal/mol.
As for GCTATGCGAAAGCAAGC (((.(((....)))))), in series [1], the Tm is 51.7 °C. The folding enthalpy in series [2] was -17.5 kcal/mol.
On to GCTATGCGAAAGCACTGC ((..(((....)))..)), for which the Tm in series [1] stood at 36.3 °C. In addition, the folding enthalpy in series [2] is -15.3 kcal/mol.
Taken in the same sequence, the figures for GCTATGCGAAAGCAGCGC ((..(((....)))..)) were 54.2 °C and -18.9 kcal/mol.
The like results for GCTATGCGAAAGCATGGC ((.((((....)))).)) were, in that order, 65 °C and -32 kcal/mol.
Taken in the same sequence, the figures for GCTATGCGAAAGCCTAGC ((((.((....)).)))) were 52.4 °C and -28.8 kcal/mol.
For the sequence GCTATGCGAAAGCGTCGC ((.(.((....)).).)), the Tm in series [1] came to 43.2 °C. Besides, in series [2], the folding enthalpy is -18.1 kcal/mol.
Taken in the same sequence, the figures for GCTATGCGAAAGCGTGGC ((.(.((....)).).)) were 53.5 °C and -26.1 kcal/mol.
Taken in the same sequence, the figures for GCTATGCGAAAGCGTTGC ((.(.((....)).).)) were 48.9 °C and -22.9 kcal/mol.
Take GCTATGCGAAAGCTTCGC ((.(.((....)).).)): in series [1], the Tm amounted to 41.5 °C. Also, the folding enthalpy in series [2] was -14.2 kcal/mol.
For the sequence GCTATGGGAAACCACAGC (((.(((....))).))), in series [1], the Tm came out at 38.6 °C. The folding enthalpy in series [2] is -23.7 kcal/mol.
With GCTATTACGAAAGTAAGC (((..(((....)))))), the Tm in series [1] is 30 °C. The folding enthalpy in series [2] is -13.6 kcal/mol.
Consider GCTATTCGAAAGAAAGC (((.(((....)))))), for which, in series [1], the Tm is 32.1 °C. The folding enthalpy in series [2] is -20.1 kcal/mol.
Take GCTATTCGAAAGAACAGC (((.(((....))).))): the Tm in series [1] came out at 40.4 °C. In addition, the folding enthalpy in series [2] is -29.6 kcal/mol.
In the case of GCTATTGGAAACGATAGC (((((.(....).))))), in series [1], the Tm stood at 44.8 °C. Further, the folding enthalpy in series [2] is -32.4 kcal/mol.
